Laboratory results from ChEMBL document CHEMBL1139359, “Novel chemotactic For-Met-Leu-Phe-OMe (fMLF-OMe) analogues based on met residue replacement by 4-amino-proline scaffold: synthesis and bioactivity” (2009).
Active and inactive are the calls of the source. The rule behind the calls is not given here.

How the values were obtained:
Neutrophil [1] = assay: Induction of superoxide anion radicals production in human neutrophil at 10 uM; format: functional
Outline: (§1)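 Donor neutrophils (dextran/Ficoll/hypotonic lysis, KRPG pH 7.4) pretreated with 5 µg/mL cytochalasin B for 5 min. Peptide then added at 10^–10–5·10^–5 M at 37 °C in microplate reader. Cytochrome c reduction read as absorbance difference 550 vs 468 nm (absorptivity 18.5 mmol^–1 cm^–1). Expressed as net nmol O2− per 10^6 cells per 5 min, mean of six experiments in duplicate.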

Neutrophil [2] = assay: Induction of lysozyme release in human neutrophil at 1 uM; format: functional
Outline: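 Cells at 3×10^6/well, in triplicate wells, preincubated with 5 µg/mL cytochalasin B at 37 °C for 15 min, then peptide (final 10^–10–5·10^–5 M) for 15 min. Plates spun 400g for 5 min. Supernatant lysozyme measured nephelometrically as rate of Micrococcus lysodeikticus cell-wall lysis at 465 nm. Expressed as net % of total content released by 0.1% Triton X-100. Mean of five experiments in duplicate.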

Neutrophil [3] = assay: Inhibition of fMLF-OMe-induced superoxide anion radicals production in human neutrophil; format: functional, cell-based
Neutrophil [4] = assay: Induction of chemotactic activity in human neutrophil assessed as chemotactic index at 1 nM; format: functional
Outline: (§2)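 Neutrophils from healthy donors were purified by dextran sedimentation, Ficoll-Paque centrifugation and hypotonic red-cell lysis, then held in KRPG pH 7.4. Peptide placed in lower well of a 48-well microchemotaxis chamber, diluted in KRPG with 1 mg/mL BSA, tested at 10^–13 to 10^–5 M. Migration into filter scored by leading-front method. C.I. = (test − buffer migration)/buffer migration. Mean of six experiments run in duplicate.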

Neutrophil [5] = assay: Induction of superoxide anion radicals production in human neutrophil at 1 uM; format: functional; outline: as §1
Neutrophil [6] = assay: Inhibition of fMLF-OMe-induced lysozyme release in human neutrophil assessed as lysis of Micrococcus lysodeikticus cell wall by nephelometry; format: functional, cell-based
Neutrophil [7] = assay: Induction of chemotactic activity in human neutrophil at 0.1 nM; format: functional; outline: as §2
Neutrophil [8] = assay: Inhibition of fMLF-OMe-induced chemotactic index in human neutrophil at 100 uM; format: functional; design: Activity: scale not given: the % may be the effect or the level left; details: for inhibition at 100 µM: Homo sapiens, Neutrophil
Outline: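 Human neutrophils, chemotaxis toward 10 nM fMLF-OMe in microchemotaxis chamber, measured with increasing concentrations of test peptide. Inhibition scored on chemotactic index (test − buffer migration over buffer migration), with migration assessed by leading-front method.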

Compound | Activity (Neutrophil [1]) [nmol] | Activity (Neutrophil [2]) [%] | Activity (Neutrophil [3]) | Activity (Neutrophil [4]) | Activity (Neutrophil [5]) [nmol] | Activity (Neutrophil [6]) | Activity (Neutrophil [7]) | inhibition at 100 µM (Neutrophil [8]) [%] | Activity (Neutrophil [8]) [%] | Activity (Neutrophil [1]; in the assay text read “1 uM” for “10 uM”) [nmol]
COC(=O)[C@H](Cc1ccccc1)NC(=O)[C@H](CC(C)C)NC(=O)[C@@H]1C[C@H](NC=O)CN1C(=O)OC(C)(C)C | 2 | 12 | inactive | 0.34 |  |  |  |  |  | 
COC(=O)[C@H](Cc1ccccc1)NC(=O)[C@H](CC(C)C)NC(=O)[C@@H]1C[C@@H](NC=O)CN1C=O |  | 15 |  |  | 5 | inactive | 0.75 |  |  | 
COC(=O)[C@H](Cc1ccccc1)NC(=O)[C@H](CC(C)C)NC(=O)[C@H](CCSC)NC=O |  | 60 |  | 1.1 | 52 |  |  |  |  | 
COC(=O)[C@H](Cc1ccccc1)NC(=O)[C@H](CC(C)C)NC(=O)[C@@H]1C[C@H](NC(=O)OC(C)(C)C)CN1C(=O)OC(C)(C)C | 14.6 | 12 |  | 0.4 |  | inactive |  | 60 |  | 
COC(=O)[C@H](Cc1ccccc1)NC(=O)[C@H](CC(C)C)NC(=O)[C@@H]1C[C@@H](NC=O)CN1C(=O)OC(C)(C)C | 1 | 13 | inactive | 0.4 |  |  |  |  | 73 | 
COC(=O)[C@H](Cc1ccccc1)NC(=O)[C@H](CC(C)C)NC(=O)[C@@H]1C[C@@H](NC(=O)OC(C)(C)C)CN1C(=O)OC(C)(C)C | 2 | 18 |  |  |  | inactive | 0.45 | 60 |  | 
COC(=O)[C@H](Cc1ccccc1)NC(=O)[C@H](CC(C)C)NC(=O)[C@@H]1C[C@H](NC=O)CN1C=O |  | 24 |  |  |  | inactive | 0.7 |  |  | 4
